Reference: ChEMBL document CHEMBL3120115, “Synthesis and biological evaluation of 2-oxonicotinonitriles and 2-oxonicotinonitrile based nucleoside analogues” (Eur J Med Chem, 2014)

How the values were obtained:
West Nile virus = test: Antiviral activity against West Nile virus by visual/neutral red test; type: functional, organism-based
[1] = Selectivity index, ratio of CC50 for cytotoxicity to EC50 for Influenza A virus H3N2; type: toxicity; details: read-out: Ratio CC50/EC50
In short: (§1)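 CC50 is the concentration at which 50% of cells die, and EC50 is the concentration inhibiting 50% of viral infection. SI is calculated as the CC50/EC50 ratio.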

[2] = Selectivity index, ratio of CC50 for cytotoxicity to EC50 for HSV1; type: toxicity; details: read-out: Ratio CC50/EC50; in short: as §1
Influenza B virus = test: Antiviral activity against Influenza B virus by cytopathy assay; type: functional, organism-based
Hepatitis B virus = test: Antiviral activity against Hepatitis B virus assessed as inhibition of viral infection by DNA virion assay; type: functional, organism-based
SARS-CoV = test: Antiviral activity against SARS coronavirus by visual/neutral red test; type: functional, organism-based; details: Severe acute respiratory syndrome-related coronavirus
Influenza A virus [3] = test: Antiviral activity against Influenza A virus H5N1 by cytopathy assay; type: functional, organism-based
Bacillus subtilis = test: Antimicrobial activity against Bacillus subtilis at 250 ug/disc after 48 hrs by well diffusion method; type: functional; details: read-out: DIZ
In short: (§2)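 Well diffusion assay. Bacteria were grown on nutrient agar and fungi on Czapek's-Dox agar; spores were inoculated into sterilized medium, dispersed and poured into plates. Compounds were dissolved in DMF at 250 mg/mL and loaded into 1 cm wells. Plates stood 24 h refrigerated for diffusion, then were incubated at 35 °C for 48 h (bacteria) or 28 °C for 5-7 days (fungi). Inhibition zone diameter was read in mm. DMF-only wells served as negative control.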

Human alphaherpesvirus 1 = test: Antiviral activity against HSV1 assessed as inhibition of viral infection; type: functional, organism-based
[4] = Selectivity index, ratio of CC50 for cytotoxicity to EC50 for Influenza B virus; type: toxicity; details: read-out: Ratio CC50/EC50; in short: as §1
Escherichia coli = test: Antimicrobial activity against Escherichia coli at 250 ug/disc after 48 hrs by well diffusion method; type: functional; details: read-out: DIZ; in short: as §2
Aspergillus viridinutans = test: Antimicrobial activity against Aspergillus viridinutans at 250 ug/disc after 5 to 7 days by well diffusion method; type: functional; details: read-out: DIZ; in short: as §2
Influenza A virus [5] = test: Antiviral activity against Influenza A virus H3N2 by cytopathy assay; type: functional, organism-based
[6] = Selectivity index, ratio of CC50 for cytotoxicity to EC50 for Influenza A virus H5N1; type: toxicity; details: read-out: Ratio CC50/EC50; in short: as §1
[7] = Selectivity index, ratio of CC50 for cytotoxicity to EC50 for HSV2; type: toxicity; details: read-out: Ratio CC50/EC50; in short: as §1
Hepatitis C virus = test: Antiviral activity against Hepatitis C virus assessed as inhibition of viral infection by RNA replicon assay; type: functional, organism-based, Hepacivirus hominis
Human alphaherpesvirus 2 = test: Antiviral activity against HSV2 assessed as inhibition of viral infection; type: functional, organism-based
Aspergillus niger = test: Antimicrobial activity against Aspergillus niger at 250 ug/disc after 5 to 7 days by well diffusion method; type: functional; details: read-out: DIZ; in short: as §2
Influenza A virus [8] = test: Antiviral activity against Influenza A virus H1N1 by cytopathy assay; type: functional, organism-based
[9] = Selectivity index, ratio of CC50 for cytotoxicity to EC50 for Influenza A virus H1N1; type: toxicity; details: read-out: Ratio CC50/EC50; in short: as §1

Row | Compound | zone of inhibition at 250 µg/disc (Bacillus subtilis) [mm] | zone of inhibition at 250 µg/disc (Escherichia coli) [mm] | zone of inhibition at 250 µg/disc (Aspergillus viridinutans) [mm] | zone of inhibition at 250 µg/disc (Aspergillus niger) [mm] | other results
1 | CC(=O)OC[C@H]1O[C@@H](n2c(-c3cccs3)cc(-c3ccc(C(C)C)cc3)c(C#N)c2=O)[C@H](OC(C)=O)[C@@H](OC(C)=O)[C@@H]1OC(C)=O | 1 | 0 | 7 | – | EC50 (West Nile virus): > 4.7 µM; selectivity ratio [1]: > 3; selectivity ratio [2]: > 4.4; EC50 (Influenza B virus): 40 µM; EC50 (Hepatitis B virus): > 100 µM; EC50 (SARS-CoV): > 100 µM; EC50 (Influenza A virus [3]): 32 µM; EC50 (Human alphaherpesvirus 1): 67.2 µM; selectivity ratio [4]: > 2.2; EC50 (Influenza A virus [5]): 33 µM; selectivity ratio [6]: 1; selectivity ratio [7]: > 4.9; EC50 (Hepatitis C virus): > 100 µM; EC50 (Human alphaherpesvirus 2): 60.3 µM
2 | N#Cc1c(-c2cccs2)cc(-c2cccs2)n([C@@H]2O[C@H](CO)[C@@H](O)[C@H](O)[C@H]2O)c1=O | 2 | – | 6 | – | –
3 | CC(=O)OC[C@H]1O[C@@H](n2c(-c3cccs3)cc(-c3ccc(C(C)C)cc3)c(C#N)c2=O)[C@H](OC(C)=O)[C@@H](OC(C)=O)[C@H]1OC(C)=O | – | – | 6 | 9 | –
4 | Nc1ccn([C@@H]2CS[C@H](CO)O2)c(=O)n1 [LAMIVUDINE] | – | – | – | – | EC50 (Hepatitis B virus): 0.035 µM
5 | CC(=O)OC[C@H]1O[C@@H](n2c(-c3ccccn3)cc(-c3ccc(Cl)cc3)c(C#N)c2=O)[C@H](OC(C)=O)[C@@H](OC(C)=O)[C@H]1OC(C)=O | – | 0 | 5 | 7 | –
6 | CC(=O)OCCCCOc1nc(-c2ccccn2)cc(-c2ccc(Cl)cc2)c1C#N | 3 | 0 | 7 | 9 | –
7 | N#Cc1c(-c2ccc(Cl)cc2)cc(-c2ccccn2)n([C@@H]2O[C@H](CO)[C@H](O)[C@H](O)[C@H]2O)c1=O | 2 | 0 | 7 | – | –
8 | N#Cc1c(-c2ccc(Cl)cc2)cc(-c2ccccn2)nc1OCCCCO | 2 | 0 | 5 | 7 | –
9 | N#Cc1c(-c2cccs2)cc(-c2cccs2)nc1O | – | – | – | – | EC50 (West Nile virus): > 4.6 µM; selectivity ratio [1]: > 4.2; selectivity ratio [2]: < 4.7; EC50 (Influenza B virus): > 100 µM; EC50 (Influenza A virus [8]): 32 µM; EC50 (Hepatitis B virus): > 100 µM; EC50 (SARS-CoV): > 100 µM; EC50 (Influenza A virus [3]): > 100 µM; EC50 (Human alphaherpesvirus 1): > 12 µM; selectivity ratio [9]: > 3.1; EC50 (Influenza A virus [5]): 16 µM; selectivity ratio [7]: < 4.8; EC50 (Hepatitis C virus): > 100 µM; EC50 (Human alphaherpesvirus 2): > 12 µM
10 | CC(C)c1ccc(-c2cc(-c3cccs3)n([C@@H]3O[C@H](CO)[C@@H](O)[C@H](O)[C@H]3O)c(=O)c2C#N)cc1 | 10 | 0 | 8 | 7 | –
11 | N#Cc1c(-c2cccs2)cc(-c2cccs2)n([C@@H]2O[C@H](CO)[C@H](O)[C@H](O)[C@H]2O)c1=O | 4 | 0 | 8 | – | –
12 | C[C@@]1(O)[C@H](O)[C@@H](CO)O[C@H]1n1ccc(N)nc1=O | – | – | – | – | EC50 (Hepatitis C virus): 1.6 µM
13 | N#Cc1c(-c2ccc(Cl)cc2)cc(-c2ccccn2)n(CCCO)c1=O | 3 | 0 | 9 | – | –
14 | CC1(C)S[C@@H]2[C@H](NC(=O)[C@H](N)c3ccccc3)C(=O)N2[C@H]1C(=O)O [AMPICILLIN] | 20 | 18 | – | – | –
